PTEN del growth: suppresses growth of cells with PTEN deletion. 140,000 tested, 1.2% active. HCT116 PTEN-null viability, CellTiter-Glo, 60 h; hits give low values. viability, % at 10 µM;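 active = viability at or below a set limit, 4 SD under the median of all tested compounds, cut at about 3.7% in these data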;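 also: PTEN knockout HCT116 line with beta catenin targeted HCT116 as companion control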
Lung fibro prol: blocks proliferation of human lung fibroblasts. LL 47 human lung fibroblast viability, ATP luminescence; hits give low values. viability, % at 10 µM. 85,000 tested, 1.1% active;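 active = viability at or below 50% in the single dose screen; inactive = viability above 50%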;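 also: compound exposure lasted 72 h before the ATP readout; 100% = median luminescence of untreated cell-only wells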
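Material: human lung fibroblast line LL 47, low passage; Evaluation: viability percentage against median untreated-cell control; Buffer or medium: 15% FBS in IMEM; Incubation: 72 h compound exposure at 37 °C after overnight plating; Dosing: 0.1% DMSO in all compound wells; Measured by: CellTiter-Glo luminescence.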
HUVEC inhibit: human endothelial cell proliferation inhibition; HUVEC proliferation, CellTiter-Glo luminescence, 72 h; hits give low values; AID 648; 86,000 tested, 1.1% active; viability, % at 10 µM (by protocol);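 active = viability at or below 30%; inactive = viability above 30%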;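 also: 100% = median luminescence of DMSO-only cell control wells on each plate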
bCat KO growth: beta-catenin-lacking colon tumor cell growth suppression. viability, % at 10 µM. 140,000 tested, 1.5% active. HCT116 beta-catenin knockout viability, CellTiter-Glo, 60 h; hits give low values;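 active = viability at or under a set limit, the compound median less 4 SD, cut at about 6% in these data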;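 also: 0% = Hyamine 1622 control at 20 µM and 100% = untreated cell control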
H69AR inhibit: growth inhibitors of human H69AR lung tumor cells | 85,000 tested, 6% active | H69AR lung tumor viability, ATP luminescence, 72 h; hits give low values | viability, % at 10 µM;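 active = viability at or below 40%; inactive = viability above 40%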;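 also: multidrug resistant small cell line overexpressing MRP-1 efflux transporter; 100% = mean luminescence of untreated control wells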
An asterisk follows results filed as active; x = not tested or not shown. The sample as a whole holds a higher share of hits than the screen did.

SMILES | PTEN del growth | Lung fibro prol | HUVEC inhibit | bCat KO growth | H69AR inhibit
O=C(Nc1ccc2nc(-c3cccnc3)[nH]c2c1)C1CCCCC1 | 93.7 | 103.1 | 74.6 | 96.0 | 25.3*
CCCCN1C(=O)C(NC(C)=O)c2cc(Br)ccc21 (configuration not stated) | 65.4 | 100.4 | 94.8 | 62.1 | 24.5*
COc1ccc(CCNC(=O)COc2ccc(S(=O)(=O)NC(C)C)cc2Cl)cc1OC | 98.1 | x | x | 98.7 | x
Nc1nc2ccccc2n1C(=O)CCc1ccccc1 | 68.0 | 85.2 | 85.0 | 71.2 | 26.2*
Cc1ccc(C(=O)NC(O)C(Cl)Cl)cc1 (configuration not stated) | 62.3 | x | x | 62.0 | x
CCOc1cc(-c2c(C#N)c(N)nc3c2CCc2ccccc2-3)ccc1O | 46.6 | x | x | 49.5 | x
CCOc1cc(-c2cc(-c3ccc(C)cc3)nc(N)c2C#N)ccc1O | 7.0 | 65.0 | 41.1 | 8.2 | 6.9*
CCOC(=O)c1ccc(-c2c(C(=O)OCC)oc3cc(O)c(CC)cc3c2=O)o1 | 115.8 | 118.5 | 108.7 | 82.3 | 63.0
O=S(=O)(NCC1CCCO1)c1ccc(S(=O)(=O)N(Cc2ccccc2F)C2CCCCC2)cc1 (configuration not stated) | x | 91.5 | 92.3 | x | 85.5
CCN1C(=O)/C(=C2\C=Cc3ccccc3N2CC)SC1=S | 84.5 | x | x | 95.6 | x
NC(=O)CC[C@H](NC(=O)OCc1ccccc1)C(=O)OCc1ccc(Cl)cc1 | 105.2 | x | x | 93.1 | x
CCn1c(=O)c(C(=O)Nc2cnccn2)c(O)c2ccccc21 | x | 94.2 | 111.9 | x | 92.3
CCOC(=O)c1ccccc1Nc1cn(C(C)=O)c2ccccc12 | 14.7 | 45.9* | 57.5 | 10.0 | 23.2*
CCc1ccc2nc(SCC(=O)N3CC(=O)Nc4ccccc43)c(C#N)cc2c1 | 15.6 | 65.0 | 32.2 | 11.3 | 5.2*
Cc1ccc(NC(=O)COC(=O)C2CC3C=CC2C3)cc1S(=O)(=O)N1CCCCC1 (configuration not stated) | 78.0 | x | x | 84.8 | x
Cc1ccc(-c2ccccc2NC(=O)CCl)o1 | 44.2 | 99.4 | 83.8 | 22.9 | 0.1*
Cc1ccc(Nc2nnc(SCC(=O)Nc3cccnc3Cl)s2)cc1C | 78.1 | x | x | 72.6 | x
O=C(Nc1ccc(F)cc1)Nc1nnc(-c2ccncc2)s1 | 20.4 | x | x | 32.2 | x
COCCN1CSC(=S)N(Cc2ccco2)C1 | 40.8 | 82.3 | 69.5 | 25.1 | 0.8*
CC(C)(C)c1ccc(COn2c(=O)c(-c3ccco3)[n+]([O-])c3ccccc32)cc1 | 83.6 | 61.2 | 72.2 | 82.2 | 34.3*
COc1ccc(OC)c(-n2nnnc2SCC(=O)Nc2ccc3c(c2)OCCO3)c1 | 101.6 | 81.8 | 18.4* | 101.8 | 43.0
Cc1nn2c(NCC(C)C)c3c(nc2c1-c1ccccc1)CCC3 | 83.5 | 88.5 | 100.7 | 91.6 | 33.8*
Cc1c(/C=C(\C#N)c2nn(-c3ccccc3)c(N)c2C#N)c2ccccc2n1Cc1ccc(F)cc1 | 57.3 | 65.0 | 36.4 | 58.8 | 9.6*
CCOC(=O)/C(=C\c1cn(C)c2ccccc12)[N+](=O)[O-] | 95.0 | x | x | 100.0 | x
CCCCCn1c(N)c(-c2nc3ccccc3s2)c2c([N+](=O)[O-])nn(C)c(=O)c21 | 8.1 | 59.7 | 53.5 | 26.6 | 14.6*
SMILES | PTEN del growth | Lung fibro prol | HUVEC inhibit | bCat KO growth | H69AR inhibit
Cc1ccnc(N2C(=O)c3cccc4c([N+](=O)[O-])ccc(c34)C2=O)c1 | 1.3* | x | x | 1.2* | x
COc1ccc(NS(=O)(=O)c2ccc3c(c2)oc(=O)n3C)c(OC)c1 | 92.9 | 93.3 | 97.2 | 89.0 | 93.7
COc1cc(CNC2CCCC2)cc(Cl)c1OCc1ccccc1Cl | 1.6* | x | x | 1.2* | x
Cc1c(CN(C)C)c2c(n1Cc1ccccc1)C(=O)c1ccccc1-2 | 37.5 | 75.1 | 62.0 | 48.1 | 38.2*
CN1CCN(C2=C(Cl)C(=O)N(c3ccc(Cl)c(Cl)c3)C2=O)CC1 | 86.1 | 94.2 | 88.3 | 81.3 | 8.5*
O=C(COc1c(Br)cc(Br)c2cccnc12)N1CCc2ccccc2C1 | 93.4 | 97.0 | 92.8 | 85.8 | 53.1
COc1ccc(/C(O)=C/c2nc3ccc(C(=O)NCCc4cccc(C)c4)cc3[nH]c2=O)cc1OC | 1.5* | x | x | 2.0* | x
COc1ccccc1-n1c(CNC(=O)c2ccco2)nnc1SCC(=O)Nc1nccs1 | 84.3 | 95.0 | 71.2 | 86.0 | 33.4*
CCN(CC)S(=O)(=O)c1cnccc1N1CCN(c2cccc(Cl)c2)CC1 | 30.1 | x | x | 18.6 | x
N#Cc1ccc(-c2ccc(OCC(=O)NCC(=O)Nc3ccc(F)c(F)c3F)cc2)cc1 | 73.4 | x | x | 73.6 | x
CC(COc1ccccc1)N(CCCl)Cc1ccccc1 (configuration not stated) | 97.9 | 85.4 | 87.2 | 94.6 | 1.7*
CC1=C/C(=N\OC(=O)/C=C/c2ccccc2)C(C)=CC1=O | 51.9 | x | x | 47.3 | x
CC(C)/C=N/Nc1nc(-c2ccc(Br)cc2)cs1 | 86.1 | x | x | 80.6 | x
Cc1ccc(S(=O)(=O)Nn2c(C)ccc2C)cc1 | 95.9 | 95.7 | 88.7 | 97.4 | 84.5
CCn1c(SCC(=O)Nc2cc(C)on2)nc2sc3c(c2c1=O)CCCC3 | 2.3* | 15.2* | 78.5 | 14.4 | 7.1*
NC(=S)N/N=C\c1ccc(-c2cccc(Cl)c2Cl)o1 | 62.9 | 67.9 | 21.9* | 54.7 | 44.9
CC(=O)Nc1ccc(S(=O)(=O)N2CCN(c3nc(NC4CCCC4)c4ccccc4n3)CC2)cc1 | 1.5* | 84.5 | 10.6* | 1.5* | 1.4*
CC(Oc1ccc(Cl)cc1Cl)c1nc(-c2ccc(NC(=O)c3ccncc3)cc2)no1 (configuration not stated) | 14.6 | 82.0 | 49.9 | 11.9 | 24.9*
CC(=O)Nc1ccc(S(=O)(=O)N2CCN(c3cc(C)nc4ccccc34)CC2)cc1 | 84.2 | 98.6 | 92.8 | 87.7 | 89.8
COCCCNc1ncnc2c1cnn2-c1ccc(C)cc1C | 95.0 | x | x | 97.7 | x
COc1ccc(CN(CCC(c2ccccc2)c2ccc(OC(C)C)cc2)C(=O)CCl)cc1OC (configuration not stated) | 1.5* | x | x | 1.5* | x
COCCn1c(-c2ccc(OC(F)(F)C(F)C(F)(F)F)cc2)nc2c1c(=O)[nH]c(=O)n2CC(C)C (configuration not stated) | 58.0 | 93.7 | 105.2 | 64.5 | 39.4*
Cc1[nH]nc2c1C(c1cc(Br)cs1)C(C#N)=C(N)O2 (configuration not stated) | 2.1* | x | x | 2.0* | x
Cc1cc(C)nc(N2CCCC(C(=O)Nc3nnc(C(C)C)s3)C2)n1 (configuration not stated) | 88.5 | 106.3 | 93.8 | 93.3 | 88.6
Cc1nc2c(c(=O)n1CC1CCCO1)c1nc3ccccc3nc1n2CCC(C)C (configuration not stated) | x | 89.7 | 83.6 | x | 93.3
C=CCOc1c(OC)cc(/C=N/Nc2cccc(C(=O)O)c2)c(Br)c1Br | 10.0 | x | x | 17.8 | x
CC(=O)N1N=C(c2ccc(C)o2)CC1c1ccc(Br)cc1 (configuration not stated) | 96.5 | x | x | 101.6 | x
Cc1nc(Oc2ccc(S(=O)(=O)N3CCOCC3)cc2Cl)c2c3c(sc2n1)CCCC3 | 28.0 | x | x | 18.8 | x
COc1ccc(/C(C)=N/OCC(=O)N2CC3(C)CC2CC(C)(C)C3)cc1 (configuration not stated) | 80.0 | x | x | 83.5 | x
COc1ccc(C(CCNCc2ccc(F)cc2)c2ccc(F)cc2)cc1 (configuration not stated) | 1.2* | x | x | 1.2* | x

Assay outcomes deposited in PubChem BioAssay by SRMLSC.
